Drawing on ChEMBL document CHEMBL2331119 (Bioorg Med Chem Lett, 2013), this text covers Ki, Activity and Ratio Ki for three compounds.

SMILES strings stand for the structures. Calls of active or inactive are those of the source. The calls are words filed in the database; no cut-off is given here.

In assay [1] the target is T1, Sodium-dependent serotonin transporter (Homo sapiens, UniProt P31645). It counts as cell-based, COS-7.
Target sequence in this assay (P31645 whole entry): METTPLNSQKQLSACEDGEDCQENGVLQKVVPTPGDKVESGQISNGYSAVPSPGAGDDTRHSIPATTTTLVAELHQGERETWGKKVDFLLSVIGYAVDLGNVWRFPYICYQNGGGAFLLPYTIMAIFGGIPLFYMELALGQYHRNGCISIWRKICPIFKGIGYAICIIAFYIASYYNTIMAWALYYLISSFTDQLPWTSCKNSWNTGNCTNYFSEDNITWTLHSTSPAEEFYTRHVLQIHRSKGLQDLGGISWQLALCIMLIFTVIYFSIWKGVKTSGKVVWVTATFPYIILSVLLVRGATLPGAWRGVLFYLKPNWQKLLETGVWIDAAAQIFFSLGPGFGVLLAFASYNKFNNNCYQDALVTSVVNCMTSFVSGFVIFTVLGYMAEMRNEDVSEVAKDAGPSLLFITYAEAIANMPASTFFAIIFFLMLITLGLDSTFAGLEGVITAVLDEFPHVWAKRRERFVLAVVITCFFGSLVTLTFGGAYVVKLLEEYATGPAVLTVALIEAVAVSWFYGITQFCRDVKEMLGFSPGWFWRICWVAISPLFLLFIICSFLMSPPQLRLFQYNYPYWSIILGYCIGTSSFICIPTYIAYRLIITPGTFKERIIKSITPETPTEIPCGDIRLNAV
Assay [2] concerns the target Sodium-dependent dopamine transporter (Homo sapiens, UniProt Q01959). Description: Inhibition of [3H]dopamine uptake at human DAT expressed in COS7 cells after 3 mins by beta-counting. It is filed as cell-based, COS-7.
For assay [3], the target named is Sodium-dependent noradrenaline transporter (Homo sapiens, UniProt P23975). The assay can be described thus: Inhibition of [3H]dopamine uptake at human NET expressed in COS7 cells after 5 mins by beta-counting. It counts as cell-based, COS-7.
For assay [4], the target named is T1, Sodium-dependent serotonin transporter. Description: Binding affinity to EGFP fused human SERT expressed in HEK293 cells after 1 hr by confocal microscopy in presence of 5-HT. It counts as cell-based. In a few lines: (§1)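 Live HEK293 cells stably expressing EGFP-hSERT were incubated 1 h at 37°C with 20 nM rhodamine-labeled ligand. […] Confocal microscopy scored red-channel fluorescence at the cell surface against EGFP (green) distribution. Images are representative of more than 3 individual experiments.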
Target sequence in this assay (P31645 whole entry, looked up): as the sequence (P31645 whole entry) above

Assay [5] has the same target. Description: Binding affinity to EGFP fused human SERT expressed in HEK293 cells after 1 hr by confocal microscopy in presence of paroxetine. It is filed as cell-based. In a few lines:
as §1
Target sequence in this assay (P31645 whole entry, looked up): as the sequence (P31645 whole entry) above

Assay [6] has the same target. Description: Binding affinity to EGFP fused human SERT expressed in HEK293 cells after 1 hr by confocal microscopy in presence of S-citalopram. It is filed as cell-based. The procedure, abridged: as §1
Target sequence in this assay (P31645 whole entry, looked up): as the sequence (P31645 whole entry) above
The target is the same in assay [7]. The assay can be described thus: Binding affinity to EGFP fused human SERT expressed in HEK293 cells after 1 hr by confocal microscopy. It counts as cell-based. The procedure, abridged:
as §1
Target sequence in this assay (P31645 whole entry, looked up): as the sequence (P31645 whole entry) above

For assay [8], the system named is COS-7. The assay can be described thus: Ratio of Ki for human NET expressed in COS7 cells to Ki for human SERT expressed in COS7 cells. It counts as cell-based.
In assay [9] the test system is COS-7. The assay can be described thus: Ratio of Ki for human DAT expressed in COS7 cells to Ki for human SERT expressed in COS7 cells. It is filed as cell-based.

Sodium-dependent noradrenaline transporter, sequence (P23975 whole entry, the tested form may be a part): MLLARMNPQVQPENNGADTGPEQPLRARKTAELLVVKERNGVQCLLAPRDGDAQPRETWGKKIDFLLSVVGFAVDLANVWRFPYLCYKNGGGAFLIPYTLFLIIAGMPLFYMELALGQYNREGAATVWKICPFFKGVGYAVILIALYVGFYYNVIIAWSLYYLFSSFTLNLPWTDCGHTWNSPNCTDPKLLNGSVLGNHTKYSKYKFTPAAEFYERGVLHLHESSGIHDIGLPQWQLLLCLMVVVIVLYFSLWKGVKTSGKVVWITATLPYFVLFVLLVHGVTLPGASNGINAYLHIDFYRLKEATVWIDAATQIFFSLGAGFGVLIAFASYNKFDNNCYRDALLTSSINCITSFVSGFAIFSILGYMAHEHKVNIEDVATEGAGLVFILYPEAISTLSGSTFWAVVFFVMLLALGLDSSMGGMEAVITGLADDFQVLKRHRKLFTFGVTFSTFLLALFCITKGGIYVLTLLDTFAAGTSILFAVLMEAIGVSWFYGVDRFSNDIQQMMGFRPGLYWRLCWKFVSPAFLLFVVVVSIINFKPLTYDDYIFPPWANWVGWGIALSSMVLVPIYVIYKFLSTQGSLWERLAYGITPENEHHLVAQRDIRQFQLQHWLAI
Sodium-dependent dopamine transporter, sequence (Q01959 whole entry): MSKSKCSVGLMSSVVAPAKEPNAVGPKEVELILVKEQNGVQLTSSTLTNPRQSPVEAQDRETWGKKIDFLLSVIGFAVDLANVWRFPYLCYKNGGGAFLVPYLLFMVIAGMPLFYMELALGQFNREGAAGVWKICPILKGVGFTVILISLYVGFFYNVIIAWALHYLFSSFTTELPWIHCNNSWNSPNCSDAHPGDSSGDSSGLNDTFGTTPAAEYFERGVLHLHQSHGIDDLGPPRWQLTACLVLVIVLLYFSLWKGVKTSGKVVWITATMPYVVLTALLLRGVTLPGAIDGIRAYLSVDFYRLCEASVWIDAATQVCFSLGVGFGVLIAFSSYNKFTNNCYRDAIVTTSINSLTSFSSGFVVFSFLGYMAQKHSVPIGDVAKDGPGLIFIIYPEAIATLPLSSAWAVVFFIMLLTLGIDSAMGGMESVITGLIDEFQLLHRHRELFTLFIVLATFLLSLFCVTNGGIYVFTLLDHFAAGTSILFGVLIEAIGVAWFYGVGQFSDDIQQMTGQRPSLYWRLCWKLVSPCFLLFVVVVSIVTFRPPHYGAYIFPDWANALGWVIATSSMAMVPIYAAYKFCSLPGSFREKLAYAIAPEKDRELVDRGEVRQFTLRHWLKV

By Ki is commonly meant a dissociation constant, usually derived from enzyme kinetics or from competition with a known ligand. High values mean weaker binding, low ones tighter binding. `CN(C)CCCC1(c2ccc(F)cc2)OCc2cc(-c3cccc(N)c3)ccc21` (stereo not drawn): in assay [1], the inhibitory constant (Ki) stood at 390 nM.

Regarding `CCN(CC)c1ccc2c(-c3ccc(S(=O)(=O)NCCCCCC(=O)NCCN4[C@@H]5CC[C@@H]4[C@@H](C(=O)OC)[C@@H](c4ccc(Cl)c(Cl)c4)C5)cc3S(=O)(=O)[O-])c3ccc(=[N+](CC)CC)cc-3oc2c1`, the Ki is 62 nM in assay [2], 392 nM in [1] and 194 nM in assay [3].

As to `CCN(CC)c1ccc2c(-c3ccc(S(=O)(=O)NCCCCCC(=O)NCCC(=O)Nc4cccc(-c5ccc6c(c5)COC6(CCCN(C)C)c5ccc(F)cc5)c4)cc3S(=O)(=O)[O-])c3ccc(=[N+](CC)CC)cc-3oc2c1` (stereo not drawn), the values for the Ki in [2], in assay [1] and in assay [3] were 10900 nM, 225 nM and 11800 nM, respectively. The result in assay [4], in [5] and in assay [6] was inactive. The outcome in assay [7] was Active. In addition, the Ratio Ki with COS-7 [8] and in the assay with COS-7 [9] was 50 in each case.
